Experimental data pooled from the literature.
Each line is one published result; the experiments were not run side by side.
MAOB: Amine oxidase [flavin-containing] B (MAOB, Homo sapiens, UniProt P27338)
PADI4: Protein-arginine deiminase type-4 (PADI4, Homo sapiens, UniProt Q9UM07)
PKN1: Serine/threonine-protein kinase N1 (PKN1, Homo sapiens, UniProt Q16512)
CA9: Carbonic anhydrase 9 (CA9, Homo sapiens, UniProt Q16790)
HRH1: Histamine H1 receptor (HRH1, Homo sapiens, UniProt P35367)

O=C(Nc1ccc([N+](=O)[O-])cc1C(F)(F)F)c1cc(Cl)ccc1O  inhibition (MAOB; enzyme activity; inhibitor; 1 µM; 20 min): 30%
CC(C)(C)n1nnc([C@H](CCCNC(=N)CCl)NC(=O)c2ccccc2)n1  kinact/KI (PADI4; enzyme activity; inhibitor): 11.8 M⁻¹ s⁻¹
C[C@@H]1CN(CC(=O)Nc2ccc3c(c2)Cc2cccc(-c4cc(=O)cc(N5CCOCC5)o4)c2S3)C[C@H](C)O1  activity vs control (PKN1; enzyme activity; inhibitor; 1 µM): 79%
O=C(Nc1ccc([N+](=O)[O-])cc1Cl)c1ccccc1O  inhibition (MAOB; enzyme activity; inhibitor; 1 µM; 20 min): 14%
CCN(CCCOc1ccc2c(Nc3cc(CC(=O)Nc4cccc(F)c4)n[nH]3)ncnc2c1)CCOP(=O)(O)O  activity vs control (PKN1; enzyme activity; inhibitor; 1 µM): 81%
Cc1ccc(-c2nn(-c3ccccc3)cc2C2c3sc(=O)[nH]c3SC3C(=O)N(c4ccccc4)C(=O)C32)cc1 (centres unmarked)  inhibition (CA9; enzyme activity; inhibitor; 1 µM): 63.2%
Cc1ccc2c(=O)c3ccccc3n(CCCN)c2c1C.O=C(O)/C=C\C(=O)O  activity vs control (PKN1; enzyme activity; inhibitor; 1 µM): 64%
CN(C)CCOC1c2ccccc2CCc2ccccc21  koff (HRH1; binding): 0.00215 s⁻¹
N#Cc1ccc(NC(=O)c2ccccc2)cc1  inhibition (MAOB; enzyme activity; inhibitor; 1 µM; 20 min): 27%
CCOC(=O)C1CSc2[nH]c(=O)sc2C1c1cn(-c2ccccc2)nc1-c1ccc(OC)cc1 (centres unmarked)  inhibition (CA9; enzyme activity; inhibitor; 10 nM): 21.5%
O=C(Nc1cc(F)ccc1[N+](=O)[O-])c1cc(Cl)ccc1O  inhibition (MAOB; enzyme activity; inhibitor; 1 µM; 20 min): 6%
O=C(c1ccc(Cl)cc1)N(Cc1ccccc1)C1CCCCC1  inhibition (Muscarinic acetylcholine receptor M4 (CHRM4, Homo sapiens, UniProt P08173); cell-free assay; 10 µM): 7.1%
C=CC(=O)Nc1cccc(Oc2nc(Nc3ccc(N4CCN(C)CC4)cc3OC)ncc2Cl)c1  activity vs control (PKN1; enzyme activity; inhibitor; 1 µM): 84%
N#CC1CSc2[nH]c(=O)sc2C1c1cn(-c2ccccc2)nc1-c1ccc(Br)cc1 (centres unmarked)  inhibition (CA9; enzyme activity; inhibitor; 1 µM): 74.5%
CC(=O)Nc1cccc(-n2c(=O)n(C3CC3)c(=O)c3c(Nc4ccc(I)cc4F)n(C)c(=O)c(C)c32)c1  activity vs control (PKN1; enzyme activity; inhibitor; 1 µM): 97%
Cc1cc([N+](=O)[O-])ccc1NC(=O)c1ccccc1  inhibition (MAOB; enzyme activity; inhibitor; 1 µM; 20 min): 7%
CC(C)(C)n1nnc([C@H](CCCNC(=N)CF)NC(=O)c2ccccc2C(=O)O)n1  kinact/KI (PADI4; enzyme activity; inhibitor): 432 M⁻¹ s⁻¹
CN1CCC(=C2c3ccccc3CCc3cccnc32)CC1  kon (HRH1; binding): 533000 M⁻¹ s⁻¹
CCn1c(=O)c(-c2ccc(Cl)cc2Cl)cc2cnc(Nc3ccc(N4CCNCC4)c(F)c3)nc21  activity vs control (PKN1; enzyme activity; inhibitor; 1 µM): 47%
O=C(Nc1ccccc1Cl)c1cc(Cl)ccc1O  inhibition (MAOB; enzyme activity; inhibitor; 1 µM; 20 min): 5%
CN1CCN(C2c3ccccc3CCc3ccccc32)CC1  kon (HRH1; binding): 567000 M⁻¹ s⁻¹
Cc1cc([N+](=O)[O-])ccc1NC(=O)c1ccc(Cl)cc1  inhibition (MAOB; enzyme activity; inhibitor; 1 µM; 20 min): 10%
CCS(=O)(=O)Nc1ccc2c(c1)/C(=C(/Nc1ccc(CN3CCCCC3)cc1)c1ccccc1)C(=O)N2  activity vs control (PKN1; enzyme activity; inhibitor; 1 µM): 1%
